Source: ChEMBL document CHEMBL3608275, “Synthesis, nicotinic acetylcholine receptor binding, in vitro and in vivo pharmacology properties of 3'-(substituted pyridinyl)-deschloroepibatidine analogs” (Bioorg Med Chem, 2015)

Columns and labels:
Mus musculus [1] = experiment: Antinociceptive activity in sc dosed mouse assessed as spontaneous locomotor activity measured for 10 mins; format: functional
[2] = target: T1, Neuronal acetylcholine receptor; alpha4/beta2 (Rattus norvegicus) (UniProt P09483+P12390); experiment: Agonist activity at rat alpha4beta2 nAChR expressed in Xenopus laevis oocytes assessed as mean current response at 100 uM by two-electrode voltage clamp electrophysiology assay relative to acetylcholine; format: cell-based
Mus musculus [3] = experiment: Antinociceptive activity in sc dosed mouse assessed as reduction of body rectal temperature; format: functional
Mus musculus [4] = experiment: Antinociceptive activity in sc dosed mouse assessed as jumping or licking of paw behavior after 5 mins by hot-plate test
[5] = target: Neuronal acetylcholine receptor subunit alpha-7 (Rattus norvegicus) (UniProt Q05941); experiment: Agonist activity at rat alpha7 nAChR expressed in Xenopus laevis oocytes assessed as mean current response at 100 uM by two-electrode voltage clamp electrophysiology assay relative to acetylcholine; format: cell-based
Sequence of Neuronal acetylcholine receptor subunit alpha-7 (Rattus norvegicus) (Q05941 whole entry): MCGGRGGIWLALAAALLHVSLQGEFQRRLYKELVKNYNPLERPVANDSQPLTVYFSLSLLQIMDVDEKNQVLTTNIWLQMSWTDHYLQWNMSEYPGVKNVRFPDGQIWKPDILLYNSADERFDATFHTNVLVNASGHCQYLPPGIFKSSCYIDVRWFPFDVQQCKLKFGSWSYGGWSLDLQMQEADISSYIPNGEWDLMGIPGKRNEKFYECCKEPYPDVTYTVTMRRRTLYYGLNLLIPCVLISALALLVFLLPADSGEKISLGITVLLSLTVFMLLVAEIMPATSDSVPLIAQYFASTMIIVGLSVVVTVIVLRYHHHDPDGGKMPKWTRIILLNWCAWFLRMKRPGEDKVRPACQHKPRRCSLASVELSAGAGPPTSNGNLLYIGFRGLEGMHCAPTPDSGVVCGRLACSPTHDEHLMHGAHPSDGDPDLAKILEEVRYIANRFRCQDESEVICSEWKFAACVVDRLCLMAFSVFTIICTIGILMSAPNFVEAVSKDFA

[6] = target: T2, Neuronal acetylcholine receptor; alpha3/beta4 (Rattus norvegicus) (UniProt P04757+P12392); experiment: Agonist activity at rat alpha3beta4 nAChR expressed in Xenopus laevis oocytes assessed as mean current response at 100 uM by two-electrode voltage clamp electrophysiology assay relative to acetylcholine; format: cell-based
Mus musculus [7] = experiment: Antinociceptive activity in intratracheally dosed mouse assessed as maximum latency after 5 mins by tail-flick assay; settings: inhaled or nasal
[8] = target: Neuronal acetylcholine receptor subunit alpha-7 (Rattus norvegicus, UniProt Q05941); experiment: Antagonist activity at rat alpha7 nAChR expressed in Xenopus laevis oocytes assessed as inhibition of acetylcholine-induced mean current response by two-electrode voltage clamp electrophysiology assay; format: cell-based
Sequence of Neuronal acetylcholine receptor subunit alpha-7 (Q05941 whole entry): as above
Summary of the method: (§1)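 Rat nAChRs in Xenopus oocytes under two-electrode voltage clamp. […] IC50 is taken from concentration-inhibition curves.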

[9] = target: T2, Neuronal acetylcholine receptor; alpha3/beta4 (Rattus norvegicus); experiment: Antagonist activity at rat alpha3beta4 nAChR expressed in Xenopus laevis oocytes assessed as inhibition of acetylcholine-induced mean current response by measuring remaining current at 100 uM by two-electrode voltage clamp electrophysiology assay relative to control; values are per cent of control
Mus musculus [10] = experiment: Antinociceptive activity in mouse assessed as inhibition of nicotine-induced antinociception at 1000 ug/kg, sc after 5 mins by hot-plate test; format: functional
[11] = target: Neuronal acetylcholine receptor subunit alpha-7 (Rattus norvegicus) (UniProt Q05941); experiment: Antagonist activity at rat alpha7 nAChR expressed in Xenopus laevis oocytes assessed as inhibition of acetylcholine-induced mean current response by measuring remaining current at 100 uM by two-electrode voltage clamp electrophysiology assay relative to control; values are per cent of control
Mus musculus [12] = experiment: Antinociceptive activity in intratracheally dosed mouse assessed as inhibition of nicotine-induced antinociception after 5 mins by tail-flick assay; format: functional
[13] = target: Neuronal acetylcholine receptor; alpha3/beta4 (Rattus norvegicus, UniProt P04757+P12392); experiment: Antagonist activity at rat alpha3beta4 nAChR expressed in Xenopus laevis oocytes assessed as inhibition of acetylcholine-induced mean current response by two-electrode voltage clamp electrophysiology assay; format: cell-based; summary of the method: as §1
Sequence of Neuronal acetylcholine receptor; alpha3/beta4 (P04757 whole entry): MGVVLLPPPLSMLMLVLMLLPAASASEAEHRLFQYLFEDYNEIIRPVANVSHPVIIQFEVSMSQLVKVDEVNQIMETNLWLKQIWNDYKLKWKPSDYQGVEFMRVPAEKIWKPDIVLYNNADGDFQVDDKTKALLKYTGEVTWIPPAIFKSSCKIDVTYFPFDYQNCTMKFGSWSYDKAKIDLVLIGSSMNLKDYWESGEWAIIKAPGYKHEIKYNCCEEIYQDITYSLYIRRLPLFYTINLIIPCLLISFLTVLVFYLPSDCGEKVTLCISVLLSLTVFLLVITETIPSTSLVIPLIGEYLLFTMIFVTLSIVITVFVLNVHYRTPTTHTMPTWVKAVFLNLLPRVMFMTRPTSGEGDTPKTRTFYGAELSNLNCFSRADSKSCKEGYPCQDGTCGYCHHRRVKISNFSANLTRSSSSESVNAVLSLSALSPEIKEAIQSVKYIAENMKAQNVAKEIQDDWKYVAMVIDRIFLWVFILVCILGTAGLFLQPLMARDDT
Sequence of Neuronal acetylcholine receptor; alpha3/beta4 (P12392 whole entry): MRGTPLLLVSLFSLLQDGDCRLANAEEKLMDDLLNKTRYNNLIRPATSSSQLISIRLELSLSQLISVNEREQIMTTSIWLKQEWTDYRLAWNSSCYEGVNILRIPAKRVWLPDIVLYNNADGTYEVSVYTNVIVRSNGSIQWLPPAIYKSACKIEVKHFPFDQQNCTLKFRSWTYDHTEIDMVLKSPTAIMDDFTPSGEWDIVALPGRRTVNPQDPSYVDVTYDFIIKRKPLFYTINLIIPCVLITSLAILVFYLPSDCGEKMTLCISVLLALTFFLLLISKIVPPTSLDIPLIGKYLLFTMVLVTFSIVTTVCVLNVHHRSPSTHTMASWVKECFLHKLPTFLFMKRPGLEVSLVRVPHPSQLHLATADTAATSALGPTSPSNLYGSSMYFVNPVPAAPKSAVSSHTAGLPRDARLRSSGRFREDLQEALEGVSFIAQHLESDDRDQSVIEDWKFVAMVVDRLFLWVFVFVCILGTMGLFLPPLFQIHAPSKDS

[14] = target: T3, Neuronal acetylcholine receptor; alpha4/beta2 (Rattus norvegicus, UniProt P09483+P12390); experiment: Displacement of [3H]-epibatidine from alpha4beta2 nAChR in rat cerebral cortex homogenates after 4 hrs by liquid scintillation counting; format: tissue-based
T3 sequence (P09483 whole entry): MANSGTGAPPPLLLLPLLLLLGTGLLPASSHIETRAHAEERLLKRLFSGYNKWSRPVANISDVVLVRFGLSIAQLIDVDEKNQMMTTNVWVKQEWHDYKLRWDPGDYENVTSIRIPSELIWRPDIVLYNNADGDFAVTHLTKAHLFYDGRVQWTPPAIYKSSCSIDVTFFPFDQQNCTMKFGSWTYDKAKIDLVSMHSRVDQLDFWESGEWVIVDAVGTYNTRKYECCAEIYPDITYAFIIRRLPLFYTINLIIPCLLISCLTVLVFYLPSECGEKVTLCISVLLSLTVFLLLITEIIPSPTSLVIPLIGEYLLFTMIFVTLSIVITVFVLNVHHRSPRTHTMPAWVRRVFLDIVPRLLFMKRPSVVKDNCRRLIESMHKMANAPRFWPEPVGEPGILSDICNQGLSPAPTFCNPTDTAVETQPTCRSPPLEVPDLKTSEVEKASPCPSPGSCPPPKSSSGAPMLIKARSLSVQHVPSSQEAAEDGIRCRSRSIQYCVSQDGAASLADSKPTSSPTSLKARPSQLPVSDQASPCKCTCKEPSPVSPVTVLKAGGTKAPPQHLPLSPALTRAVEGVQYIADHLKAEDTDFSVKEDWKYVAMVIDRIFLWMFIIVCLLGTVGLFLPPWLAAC
T3 sequence (P12390 whole entry): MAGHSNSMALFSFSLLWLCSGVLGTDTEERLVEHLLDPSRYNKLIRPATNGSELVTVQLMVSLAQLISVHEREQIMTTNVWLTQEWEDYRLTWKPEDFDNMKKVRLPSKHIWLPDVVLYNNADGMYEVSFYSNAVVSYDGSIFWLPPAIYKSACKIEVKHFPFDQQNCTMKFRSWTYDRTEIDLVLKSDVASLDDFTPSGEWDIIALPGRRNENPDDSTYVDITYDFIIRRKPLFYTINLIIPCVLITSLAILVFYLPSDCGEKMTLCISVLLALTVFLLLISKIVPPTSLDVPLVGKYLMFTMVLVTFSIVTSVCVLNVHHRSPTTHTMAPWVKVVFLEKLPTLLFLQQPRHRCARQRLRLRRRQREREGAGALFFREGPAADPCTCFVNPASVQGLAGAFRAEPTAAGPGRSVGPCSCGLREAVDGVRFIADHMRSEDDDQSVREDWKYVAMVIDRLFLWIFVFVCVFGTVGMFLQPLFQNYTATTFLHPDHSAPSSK

[15] = target: T3, Neuronal acetylcholine receptor; alpha4/beta2; experiment: Antagonist activity at rat alpha4beta2 nAChR expressed in Xenopus laevis oocytes assessed as inhibition of acetylcholine-induced mean current response by two-electrode voltage clamp electrophysiology assay; format: cell-based; summary of the method: as §1
[16] = target: T1, Neuronal acetylcholine receptor; alpha4/beta2 (Rattus norvegicus); experiment: Antagonist activity at rat alpha4beta2 nAChR expressed in Xenopus laevis oocytes assessed as inhibition of acetylcholine-induced mean current response by measuring remaining current at 100 uM by two-electrode voltage clamp electrophysiology assay relative to control; values are per cent of control
Mus musculus [17] = experiment: Antinociceptive activity in mouse assessed as maximum latency at 10 mg/kg, administered as intratracheally after 5 mins by tail-flick assay; format: functional
Mus musculus [18] = experiment: Antinociceptive activity in mouse assessed as jumping or licking of paw behavior at 10 mg/kg, sc after 5 mins by hot-plate test; format: functional
Mus musculus [19] = experiment: Antinociceptive activity in mouse assessed as spontaneous locomotor activity at 10 mg/kg, sc measured for 10 mins; format: functional
Mus musculus [20] = experiment: Antinociceptive activity in mouse assessed as reduction of body rectal temperature at 10 mg/kg, sc; format: functional; design: scale not given: the % may be the effect or the level left
Mus musculus [21] = experiment: Antinociceptive activity in sc dosed mouse assessed as inhibition of nicotine-induced antinociception after 5 mins by hot-plate test; format: functional
Mus musculus [22] = experiment: Antinociceptive activity in mouse assessed as inhibition of nicotine-induced antinociception at 10000 ug/kg, sc after 5 mins by hot-plate test; format: functional

SMILES | ED50 (Mus musculus [1]) [mg/kg] | Activity [2] [%] | ED50 (Mus musculus [3]) [mg/kg] | Activity [5] [%] | Activity [6] [%] | IC50 [8] [µM] | residual activity [9] [%] | inhibition in vivo at 1 mg/kg (Mus musculus [10]) [%] | residual activity [11] [%] | AD50 (Mus musculus [12]) [mg/kg] | IC50 [13] [µM] | Ki [14] [pM] | IC50 [15] [µM] | residual activity [16] [%] | Activity (Mus musculus [17]) [%] | Activity (Mus musculus [18]) [%] | also measured
Clc1ccc([C@H]2C[C@H]3CC[C@H]2N3)cn1 | 0.001 | 131 | 0.004 | 150 | 97 |  |  |  |  |  |  |  |  |  |  |  | ED50 (Mus musculus [4]): 0.004 mg/kg; ED50 (Mus musculus [7]): 0.006 mg/kg
Fc1ccc(-c2cncc([C@H]3C[C@H]4CC[C@H]3N4)c2)cn1 (racemic) | 0.69 | 0 | 2.78 | 0 | 5.5 | 60 | 41 | 10 | 36 | 0.002 | 33 | 130 | 1.3 | 7.9 | 10 | 10 | 
c1cc(-c2cncc([C@H]3C[C@H]4CC[C@H]3N4)c2)ccn1 (racemic) | 1.76 | 1 | 5 | 8.1 | 9.5 | 179 | 11 | 20 | 69 | 0.039 | 23 | 220 | 7.1 | 3.9 | 7 | 4 | 
Fc1cc(-c2cncc([C@H]3C[C@H]4CC[C@H]3N4)c2)ccn1 (racemic) | 1.78 | 0 | 5.2 | 5.7 | 9.5 | 233 | 18 | 46 | 90 | 0.0012 | 23 | 180 | 2.9 | 8.1 | 13 | 34 | 
Clc1cc(-c2cncc([C@H]3C[C@H]4CC[C@H]3N4)c2)ccn1 (racemic) | 1.6 | 0 | 6.2 | 8.1 | 6.5 | 97 | 10 | 36 | 47 | 0.11 | 20 | 290 | 11 | 5.7 | 10 | 30 | 
Nc1cc(-c2cncc([C@H]3C[C@H]4CC[C@H]3N4)c2)ccn1 (racemic) |  | 0 |  | 12 | 1.2 |  | 4.2 | 32 | 44 | 0.001 |  | 380 |  | 5.2 | 1 | 5 | Activity (Mus musculus [19]): 20%; Activity (Mus musculus [20]): 0%
COc1cc(-c2cncc([C@H]3C[C@H]4CC[C@H]3N4)c2)ccn1 (racemic) |  | 0 | 10 | 16 | 6.1 | 114 | 7.2 |  | 47 | 0.0003 | 13 | 94 | 1.2 | 4 | 14 | 50 | AD50 (Mus musculus [21]): 0.9 mg/kg
c1cncc(-c2cncc([C@H]3C[C@H]4CC[C@H]3N4)c2)c1 (racemic) | 3 | 0 | 7 | 5.8 | 4.5 | 117 | 14 |  | 59 | 0.00068 | 22 | 810 | 6.4 | 5.3 | 3 | 14 | AD50 (Mus musculus [21]): 2 mg/kg
Clc1ccc(-c2cncc([C@H]3C[C@H]4CC[C@H]3N4)c2)cn1 (racemic) | 0.56 | 0 | 5.5 | 4.8 | 3.1 | 66 | 12 | 10 | 38 | 0.0005 | 24 | 120 | 2.7 | 4.8 | 8 | 17 | 
Nc1ccc(-c2cncc([C@H]3C[C@H]4CC[C@H]3N4)c2)cn1 (racemic) |  | 0 |  | 7 | 0 |  | 5.4 |  | 46 | 0.0015 |  | 900 |  | 5.7 | 3 | 14 | Activity (Mus musculus [19]): 20%; Activity (Mus musculus [20]): 0%; inhibition in vivo at 10 mg/kg (Mus musculus [22]): 50%
COc1ccc(-c2cncc([C@H]3C[C@H]4CC[C@H]3N4)c2)cn1 (racemic) | 0.56 | 0 | 5.5 | 1.2 | 2.4 | 30 | 8.4 | 10 | 18 | 0.0005 | 8.2 | 270 | 1.8 | 4.5 | 8 | 17 | 
CN1CCC[C@H]1c1cccnc1 [NICOTINE] | 0.5 | 40 | 1 | 43 | 37 |  |  |  |  |  |  |  |  |  |  |  | ED50 (Mus musculus [4]): 0.65 mg/kg; ED50 (Mus musculus [7]): 1.3 mg/kg
c1cnc2cc3c(cc2n1)[C@@H]1CNC[C@H]3C1 [VARENICLINE] | 2.1 | 13 | 2.8 | 74 | 66 |  |  |  |  | 0.0002 |  |  |  |  | 11 | 10 | AD50 (Mus musculus [21]): 0.47 mg/kg
